Converted amounts (≈) assume the structure as drawn. The source made the active and inactive calls. The calls are words filed in the database; no cut-off is given here.

Usually IC50 stands for the concentration that inhibits the measured activity by half. In general, inhibition refers to the share of the control response that was lost under treatment. Broadly, the solubility is the dissolved amount per volume that the medium holds.

Series [1] can be described thus: Inhibition of Streptococcus agalactiae 4755 hyaluronidase at pH 7.4 after 3 hrs by turbidimetric analysis. The procedure, abridged: (§1)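 Same turbidimetric hyaluronan-lyase assay at pH 7.4 (citrate–phosphate/NaCl): SagHyal4755 2.9 ng, hyaluronan (2 mg/ml stock), BSA, 3.8% DMSO final, 3 h at 37 °C. CTAB (2.5%, in 0.5 M NaOH) precipitation, 20 min at 25 °C, A600. Activity scaled between no-inhibitor and no-enzyme samples.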

In series [2] the target is T1, Hyaluronidase (Bos taurus) (UniProt Q8SQG8+Q5E985). The experiment in a line: Inhibition of bovine testes hyaluronidase at 200 uM after 30 mins at pH 5 by turbidimetric analysis. Type of series: protein assay.
T1 sequence (Q5E985 whole entry, looked up): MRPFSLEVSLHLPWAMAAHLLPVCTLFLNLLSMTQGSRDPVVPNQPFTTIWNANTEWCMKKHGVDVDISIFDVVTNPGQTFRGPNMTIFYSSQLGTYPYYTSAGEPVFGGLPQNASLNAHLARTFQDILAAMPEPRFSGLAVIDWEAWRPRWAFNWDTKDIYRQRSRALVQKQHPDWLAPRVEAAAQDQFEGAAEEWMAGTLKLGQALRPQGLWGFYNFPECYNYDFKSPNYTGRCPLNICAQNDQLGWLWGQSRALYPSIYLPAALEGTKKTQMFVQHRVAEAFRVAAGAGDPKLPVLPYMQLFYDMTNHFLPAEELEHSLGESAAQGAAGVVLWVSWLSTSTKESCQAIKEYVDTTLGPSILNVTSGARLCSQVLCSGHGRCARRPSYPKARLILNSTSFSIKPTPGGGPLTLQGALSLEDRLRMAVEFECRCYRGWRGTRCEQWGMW
T1 sequence (Q8SQG8 whole entry, looked up): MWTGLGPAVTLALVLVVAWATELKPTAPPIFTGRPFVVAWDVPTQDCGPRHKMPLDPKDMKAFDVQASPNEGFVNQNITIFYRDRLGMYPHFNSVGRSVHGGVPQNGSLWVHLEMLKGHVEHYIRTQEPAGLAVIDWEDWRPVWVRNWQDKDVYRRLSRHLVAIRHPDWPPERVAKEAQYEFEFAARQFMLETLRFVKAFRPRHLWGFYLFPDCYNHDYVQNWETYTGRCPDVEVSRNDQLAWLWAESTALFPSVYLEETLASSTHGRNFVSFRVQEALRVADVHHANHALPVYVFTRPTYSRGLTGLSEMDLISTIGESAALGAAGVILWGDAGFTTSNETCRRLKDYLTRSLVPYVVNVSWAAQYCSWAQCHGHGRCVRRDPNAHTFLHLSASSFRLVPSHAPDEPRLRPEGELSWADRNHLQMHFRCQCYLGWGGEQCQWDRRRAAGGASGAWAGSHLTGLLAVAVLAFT
Series [3] addresses T1, Hyaluronidase (Bos taurus). The experiment in a line: Inhibition of bovine testes hyaluronidase at 380 uM after 30 mins at pH 5 by turbidimetric analysis. Type of series: protein assay.
For series [4], the target named is T1, Hyaluronidase (Bos taurus). The series can be described thus: Inhibition of bovine testes hyaluronidase at 49 uM after 30 mins at pH 5 by turbidimetric analysis. The series is classed as protein assay.
The target in series [5] is T1, Hyaluronidase (Bos taurus). The series can be described thus: Inhibition of bovine testes hyaluronidase at 4200 uM after 30 mins at pH 5 by turbidimetric analysis. The series is classed as protein assay.
Series [6] has as its target T1, Hyaluronidase (Bos taurus). The series can be described thus: Inhibition of bovine testes hyaluronidase at 460 uM after 30 mins at pH 5 by turbidimetric analysis. The series is classed as protein assay.
Series [7] addresses T1, Hyaluronidase (Bos taurus). The experiment in a line: Inhibition of bovine testes hyaluronidase at 180 uM after 30 mins at pH 5 by turbidimetric analysis. The series is classed as protein assay.
Series [8] deals with T1, Hyaluronidase (Bos taurus). The series can be described thus: Inhibition of bovine testes hyaluronidase at 190 uM after 30 mins at pH 5 by turbidimetric analysis. Type of series: protein assay.
The target of series [9] is T1, Hyaluronidase (Bos taurus). The experiment in a line: Inhibition of bovine testes hyaluronidase at 170 uM after 30 mins at pH 5 by turbidimetric analysis. The series is classed as protein assay.
Series [10] deals with T1, Hyaluronidase (Bos taurus). The series can be described thus: Inhibition of bovine testes hyaluronidase at 100 uM after 30 mins at pH 5 by turbidimetric analysis. The series is classed as protein assay.
Series [11] deals with T1, Hyaluronidase (Bos taurus). The experiment in a line: Inhibition of bovine testes hyaluronidase at 400 uM after 30 mins at pH 5 by turbidimetric analysis. Type of series: protein assay.
In series [12] the target is T1, Hyaluronidase (Bos taurus). The series can be described thus: Inhibition of bovine testes hyaluronidase at 3800 uM after 30 mins at pH 5 by turbidimetric analysis. Type of series: protein assay.
Series [13] deals with T1, Hyaluronidase (Bos taurus). The experiment in a line: Inhibition of bovine testes hyaluronidase at 130 uM after 30 mins at pH 5 by turbidimetric analysis. The series is classed as protein assay.
Series [14] addresses T1, Hyaluronidase (Bos taurus). The series can be described thus: Inhibition of bovine testes hyaluronidase at 63 uM after 30 mins at pH 5 by turbidimetric analysis. The series is classed as protein assay.
The target of series [15] is T1, Hyaluronidase (Bos taurus). The series can be described thus: Inhibition of bovine testes hyaluronidase at 80 uM after 30 mins at pH 5 by turbidimetric analysis. The series is classed as protein assay.
The target of series [16] is T1, Hyaluronidase (Bos taurus). The experiment in a line: Inhibition of bovine testes hyaluronidase at 2000 uM after 30 mins at pH 5 by turbidimetric analysis. Type of series: protein assay.
Series [17] deals with T1, Hyaluronidase (Bos taurus). The series can be described thus: Inhibition of bovine testes hyaluronidase at 150 uM after 30 mins at pH 5 by turbidimetric analysis. The series is classed as protein assay.
A short description of series [18]: Aqueous solubility of the compound in water. Type of series: physicochemical. In a few lines:
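Turbidity at 600 nm of test compound in DMSO added to citrate–phosphate buffer (pH 5 and pH 7.4), water and BSA (0.2 mg/ml stock), at various concentrations, read against a water reference. Enzyme testing used only concentrations showing no turbidity.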

For series [19], the system named is Streptococcus agalactiae. The series can be described thus: Inhibition of Streptococcus agalactiae 4755 hyaluronidase at 170 uM after 30 mins at pH 5.0 by turbidimetric analysis. In a few lines:
(§2)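 SagHyal4755 (2.9 ng) with BSA and hyaluronan (2 mg/ml stock) in citrate–phosphate/NaCl buffer pH 5.0, 3.8% DMSO final, 30 min at 37 °C. Stopped by alkaline 2.5% CTAB, then 20 min at 25 °C. Residual-substrate turbidity read at 600 nm; no-inhibitor sample = 100%, no-enzyme sample = 0% activity. Enzyme-free compound controls were run.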

In series [20] the test system is Streptococcus agalactiae. The series can be described thus: Inhibition of Streptococcus agalactiae 4755 hyaluronidase at 63 uM after 30 mins at pH 5.0 by turbidimetric analysis. The procedure, abridged:
as §2

Series [21] relates to Streptococcus agalactiae. The series can be described thus: Inhibition of Streptococcus agalactiae 4755 hyaluronidase at 4200 uM after 3 hrs at pH 7.4 by turbidimetric analysis. The procedure, abridged: as §1
In series [22] the test system is Streptococcus agalactiae. The experiment in a line: Inhibition of Streptococcus agalactiae 4755 hyaluronidase at 4200 uM after 30 mins at pH 5.0 by turbidimetric analysis. The procedure, abridged: as §2
Series [23] deals with Streptococcus agalactiae. The series can be described thus: Inhibition of Streptococcus agalactiae 4755 hyaluronidase at 130 uM after 30 mins at pH 5.0 by turbidimetric analysis. The procedure, abridged: as §2
The test system of series [24] is Streptococcus agalactiae. The experiment in a line: Inhibition of Streptococcus agalactiae 4755 hyaluronidase at 3800 uM after 30 mins at pH 5.0 by turbidimetric analysis. The procedure, abridged: as §2
The test system of series [25] is Streptococcus agalactiae. The series can be described thus: Inhibition of Streptococcus agalactiae 4755 hyaluronidase at 2000 uM after 30 mins at pH 5.0 by turbidimetric analysis. The procedure, abridged:
as §2

The test system of series [26] is Streptococcus agalactiae. The series can be described thus: Inhibition of Streptococcus agalactiae 4755 hyaluronidase at 2000 uM after 3 hrs at pH 7.4 by turbidimetric analysis. The procedure, abridged:
as §1

A short description of series [27]: Inhibition of Streptococcus agalactiae 4755 hyaluronidase at pH 5.0 after 30 mins by turbidimetric analysis. In a few lines: as §2
The subject of series [28] is Streptococcus agalactiae. The series can be described thus: Inhibition of Streptococcus agalactiae 4755 hyaluronidase at 200 uM after 3 hrs at pH 7.4 by turbidimetric analysis. In a few lines:
as §1

For series [29], the system named is Streptococcus agalactiae. The series can be described thus: Inhibition of Streptococcus agalactiae 4755 hyaluronidase at 80 uM after 30 mins at pH 5.0 by turbidimetric analysis. The procedure, abridged: as §2

Take `CCCCCC(=O)n1c(=S)[nH]c2ccccc21`: inhibition in [1] was half-maximal at 16 µM (IC50). The inhibition entry in [2], in series [3], in series [4], in series [5], in series [6] and in [7] was “inactive” each time. In addition, the inhibition result in series [8], in series [9], in [10], in series [11], in series [12] and in series [13] was “inactive” throughout. Also, the inhibition entry in [14], in series [15], in series [16] and in [17] was “inactive” in each case. Further, the solubility in series [18] amounted to 170 µM (≈ 42.2 µg/mL). This molecule yielded an inhibition in series [19] of 14%.

`CCCCCCCCCCCCCCCC(=O)n1c(=S)oc2ccccc21` had an IC50 in series [1] of 17 µM. The inhibition result in series [2], in series [3], in series [4], in series [5], in series [6] and in series [7] was “inactive” throughout. Besides, the inhibition entry in [8], in [9], in [10], in series [11], in [12] and in [13] was “inactive” in each case. In addition, the inhibition entry in [14], in series [15], in series [16] and in series [17] was “inactive” each time. In addition, the solubility in series [18] was 63 µM (≈ 24.5 µg/mL). Moreover, the inhibition in [20] stood at 23%.

Regarding `CCn1c(S)nc2ccccc21`, the values for the inhibition in [21] and in series [22] were 28% and 19%, respectively. The inhibition result in series [2], in [3], in series [4], in series [5], in series [6] and in series [7] was “inactive” in each case. Besides, the inhibition result in series [8], in [9], in [10], in series [11], in [12] and in [13] was “inactive” each time. Besides, the inhibition result in series [14], in series [15], in series [16] and in series [17] was “inactive” throughout. The solubility in series [18] turned out to be 4200 µM (≈ 749 µg/mL).

In the case of `CCCCCC(=O)n1c(=S)oc2ccccc21`, the half-inhibitory concentration (IC50) in series [1] worked out at 29 µM. Also, the inhibition entry in series [2], in series [3], in series [4], in series [5], in series [6] and in series [7] was “inactive” in each case. Besides, the inhibition entry in series [8], in [9], in series [10], in series [11], in [12] and in series [13] was “inactive” each time. The inhibition entry in series [14], in series [15], in series [16] and in series [17] was “inactive” throughout. In series [18], this molecule yielded a solubility of 130 µM (≈ 32.4 µg/mL). Also, the inhibition in series [23] came to 51%.

Molecule `Sc1nc2ccccc2o1` came in with an IC50 in series [1] of 2540 µM. Besides, the inhibition entry in series [2], in series [3], in series [4], in [5], in [6] and in series [7] was “inactive” each time. Moreover, the inhibition result in series [8], in [9], in [10], in series [11], in [12] and in [13] was “inactive” in each case. In addition, the inhibition result in series [14], in series [15], in series [16] and in series [17] was “inactive” throughout. This molecule also registered a solubility in [18] of 3800 µM (≈ 575 µg/mL). The inhibition in series [24] turned out to be 42%.

For the molecule `CC(=O)n1c(=O)oc2ccccc21`, the 50% inhibitory concentration (IC50) in [1] worked out at 1470 µM. In addition, the inhibition entry in series [2], in series [3], in [4], in [5], in series [6] and in series [7] was “inactive” each time. In addition, the inhibition entry in series [8], in [9], in [10], in series [11], in series [12] and in series [13] was “inactive” throughout. The inhibition result in series [14], in series [15], in series [16], in series [17] and in series [25] was “inactive” each time. Further, in series [18], the solubility was 2000 µM (≈ 354 µg/mL).

`COC(=O)c1ccc2oc(=S)[nH]c2c1`: the inhibition in series [26] was 27%. The inhibition result in series [2], in series [3], in series [4], in series [5], in [6] and in [7] was “inactive” each time. Moreover, the inhibition entry in [8], in series [9], in series [10], in [11], in [12] and in [13] was “inactive” throughout. Also, the inhibition entry in [14], in series [15], in series [16] and in [17] was “inactive” throughout. The molecule further had a concentration for half-maximal inhibition (IC50) in series [27] of 1300 µM.

Regarding `O=C(/C=C/c1ccccc1)n1c(=S)oc2ccccc21`, the inhibition in series [28] is 36%; in series [29], 9%. In addition, the inhibition result in [2], in series [3], in series [4], in series [5], in [6] and in [7] was “inactive” each time. Besides, the inhibition result in [8], in [9], in series [10], in series [11], in series [12] and in series [13] was “inactive” in each case. The inhibition entry in [14], in series [15], in [16] and in series [17] was “inactive” each time. Also, the concentration in solution in series [18] (solubility) came to 80 µM (≈ 22.5 µg/mL).
